Source: PMC4777266 (Pharmacology Research & Perspectives, 2016)

How the values were obtained:
[1] = Blood/plasma pharmacokinetics of total radiolabeled components; format: in vivo, male CD‐1 mice; details: dried blood and plasma; i.v. 1 mg/kg
Method in brief: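 Male albino CD-1 mice (30-36 g, 8-10 weeks) got one i.v. saphenous bolus of 1 mg/kg tritiated test nucleoside in 0.9% NaCl (2 mL/kg, 53-67 MBq/kg) under light isoflurane. EDTA blood was drawn at 0.083-48 h, two samples per mouse, n = 1 per time point. Plasma was spun 3000 g, 10 min, 4°C. Aliquots were dried at 37°C to remove tritiated water, then counted by LSC. Noncompartmental PK was used.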

[2] = Plasma metabolite profiles; format: in vivo, male CD‐1 mice; details: for AUC0‐48 h of radiolabeled component in plasma (% AUC of total RA): pool of 2 mice; for Highest plasma concentration: at 30 min after dosing
[3] = Quantitative whole-body autoradiography; format: in vivo, male CD‐1 mice
Method in brief: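 The same single 1 mg/kg i.v. tritium-label dose was given to male CD-1 mice. At 0.167, 1, 2, 24 and 48 h, mice were killed under deep isoflurane and frozen in hexane/dry ice at −70°C. 40 µm whole-body sections were exposed to imaging plates for 2 weeks at room temperature and scanned at 50 µm. Densitometry used blood calibrators. Tissue:blood Cmax/AUClast ratios were derived, AUC by linear trapezoidal rule.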

[4] = Excretion and mass balance; format: in vivo, male CD‐1 mice
[5] = Tolerability of the single intravenous administration; format: in vivo; details: mice
[6] = Metabolite profiles in selected tissues 1 h p.d.; format: in vivo, male CD‐1 mice; details: single iv 1 mg/kg, text: % of total radioactivity in the tissue
[7] = male, CD-1, mouse, plasma, iv, 1 mg/kg
[8] = 0–48 h, single iv 1 mg/kg, average of n = 2
[9] = single iv 1 mg/kg, average of n = 2
[10] = single iv 1 mg/kg, average of n = 2, 1 mg/kg

CO[C@@H]1[C@H](O)[C@@H](CO)O[C@H]1n1ccc(=O)[nH]c1=O [2′O‐methyluridine, 2′‐O‐methyluridine]
Tlast of total radiolabeled components [1]: 48 h | Total detected radiolabeled components, concentration in dried plasma ([2]; 0.083 h postdose, single iv 1 mg/kg): 0.446 µmol/L | Total detected radiolabeled components, concentration in dried plasma ([2]; 0.5 h postdose, single iv 1 mg/kg): 0.617 µmol/L | Total detected radiolabeled components, concentration in dried plasma ([2]; 1 h postdose, single iv 1 mg/kg): 0.343 µmol/L | Total detected radiolabeled components, concentration in dried plasma ([2]; 2 h postdose, single iv 1 mg/kg): 0.270 µmol/L | Total detected radiolabeled components, concentration in dried plasma ([2]; 4 h postdose, single iv 1 mg/kg): 0.241 µmol/L | Total detected radiolabeled components, concentration in dried plasma ([2]; 8 h postdose, single iv 1 mg/kg): 0.134 µmol/L | Total detected radiolabeled components, concentration in dried plasma ([2]; 24 h postdose, single iv 1 mg/kg): 0.080 µmol/L | Total detected radiolabeled components, concentration in dried plasma ([2]; 48 h postdose, single iv 1 mg/kg): 0.0781 µmol/L | Time up to which detectable in plasma ([2]; after i.v. dosing 1 mg/kg, LC‐MS‐RA): up to 24 h | AUC0‐48h ratio of total radioactivity over parent compound ([2]; dried plasma): about 17 | clearance ([2]; male, CD-1, mouse, plasma, intravenous, 1 mg/kg): 157 mL/min/kg | AUC [2, 7]: 0.335 µM·h | Cmax [2, 7]: 402 nM | concentration at 0.083 h [2, 7]: 402 nM | concentration at 0.5 h [2, 7]: 119 nM | concentration at 1 h [2, 7]: 22.3 nM | concentration at 2 h [2, 7]: 6 nM | concentration at 4 h [2, 7]: 6.3 nM | concentration at 8 h [2, 7]: 3.6 nM | concentration at 48 h [2, 7]: 6.7 nM | Total detected radiolabeled components, plasma AUC0‐48 h ([2]; single iv 1 mg/kg): 5.69 µM·h | Total detected radiolabeled components, plasma AUC0‐48 h (% AUC of total RA) ([2]; single iv 1 mg/kg): 100 % AUC of total RA | AUC0‐48 h of radiolabeled component in plasma (% AUC of total RA) ([2]; single iv 1 mg/kg): 5.89 % AUC of total RA | Time up to which total radiolabeled components detectable in the brain ([3]; QWBA): up to 48 h | Cmax tissue over blood ratio ([3]; other matrices): smaller than 2 | Share of matrices with AUClast greater than that of blood ([3]; total radiolabeled components): more than 90% | Total detected radioactivity, total excretion (urine + feces) ([4]; 0–48 h, single iv 1 mg/kg): 48.3 % of RA dose | Amount of radiolabeled component, total excretion (urine + feces) [4, 8]: 31.7 % of RA dose | Overall recovery of radioactivity (mass balance) ([4]; 48 h, urine, feces, carcass and tritiated water): 102.3% | Radioactivity in carcass 48 h ([4]; 48 h p.d., single iv 1 mg/kg): 38.6 % of RA dose | Radioactivity in cage wash (0–48) ([4]; single iv 1 mg/kg): 6.81 % of RA dose | Amount of radiolabeled component in urine (0–48 h) [4, 9]: 31.2 % of RA dose | Total detected radioactivity in feces (0–48) [4, 9]: 2.34 % of RA dose | Total detected radioactivity in urine (0–48 h), without cage wash [4, 9]: 45.9 % of RA dose | Amount of radiolabeled component in feces (0–48) [4, 10]: 0.489 % of RA dose | Tolerability [5]: well tolerated

O=c1ccn([C@@H]2O[C@H](CO)[C@@H](O)[C@H]2O)c(=O)[nH]1 [Metabolite M1, uridine]
Highest plasma concentration [2]: 0.2 µmol/L | AUC [2, 7]: 1.87 µM·h | concentration at 0.083 h [2, 7]: 5.1 nM | concentration at 0.5 h [2, 7]: 170 nM | concentration at 1 h [2, 7]: 108 nM | concentration at 2 h [2, 7]: 130 nM | concentration at 4 h [2, 7]: 104 nM | concentration at 8 h [2, 7]: 43.4 nM | concentration at 24 h [2, 7]: 26.9 nM | concentration at 48 h [2, 7]: 18.8 nM | AUC0‐48 h of radiolabeled component in plasma (% AUC of total RA) ([2]; single iv 1 mg/kg): 32.8 % AUC of total RA | Amount of radiolabeled component, total excretion (urine + feces) [4, 8]: 0.156 % of RA dose | Amount of radiolabeled component in heart [6]: 28.4% | Amount of radiolabeled component in kidney [6]: 10.6% | Amount of radiolabeled component in liver [6]: 47.6% | Amount of radiolabeled component in lung [6]: 2.31% | Amount of radiolabeled component in salivary gland [6]: 6.88% | Amount of radiolabeled component in spleen [6]: 32.9%

Nc1cc[nH]c(=O)n1 [Metabolite M2, cytosine]
AUC [2, 7]: 0.461 µM·h | concentration at 0.5 h [2, 7]: 38.9 nM | concentration at 1 h [2, 7]: 33.3 nM | concentration at 2 h [2, 7]: 7.1 nM | concentration at 4 h [2, 7]: 22.6 nM | concentration at 8 h [2, 7]: 11.1 nM | concentration at 24 h [2, 7]: 5.7 nM | concentration at 48 h [2, 7]: 9.6 nM | AUC0‐48 h of radiolabeled component in plasma (% AUC of total RA) ([2]; single iv 1 mg/kg): 8.11 % AUC of total RA | Amount of radiolabeled component, total excretion (urine + feces) [4, 8]: 0.0771 % of RA dose | Amount of radiolabeled component in urine (0–48 h) [4, 10]: 0.0771 % of RA dose | Amount of radiolabeled component in heart [6]: 6.81% | Amount of radiolabeled component in liver [6]: 17.8% | Amount of radiolabeled component in lung [6]: 2.41% | Amount of radiolabeled component in spleen [6]: 3.62%

O=c1cc[nH]c(=O)[nH]1 [Metabolite M3, uracil]
Highest plasma concentration [2]: 0.1 µmol/L | AUC [2, 7]: 1.34 µM·h | concentration at 0.083 h [2, 7]: 14.2 nM | concentration at 0.5 h [2, 7]: 144 nM | concentration at 1 h [2, 7]: 109 nM | concentration at 2 h [2, 7]: 87.5 nM | concentration at 4 h [2, 7]: 63.5 nM | concentration at 8 h [2, 7]: 36.8 nM | concentration at 24 h [2, 7]: 14.5 nM | concentration at 48 h [2, 7]: 17.5 nM | AUC0‐48 h of radiolabeled component in plasma (% AUC of total RA) ([2]; single iv 1 mg/kg): 23.6 % AUC of total RA | Amount of radiolabeled component, total excretion (urine + feces) [4, 8]: 4.03 % of RA dose | Amount of radiolabeled component in feces (0–48) [4, 9]: 0.418 % of RA dose | Amount of radiolabeled component in heart [6]: 46.6% | Amount of radiolabeled component in kidney [6]: 89.4% | Amount of radiolabeled component in liver [6]: 28.8% | Amount of radiolabeled component in lung [6]: 83.4% | Amount of radiolabeled component in salivary gland [6]: 90.9% | Amount of radiolabeled component in spleen [6]: 57.9%

Nc1ccn([C@@H]2O[C@H](CO)[C@@H](O)[C@H]2O)c(=O)n1 [Metabolite M5, cytidine]
AUC [2, 7]: 0.0639 µM·h | concentration at 0.5 h [2, 7]: 44 nM | concentration at 2 h [2, 7]: 8.6 nM | concentration at 4 h [2, 7]: 10.3 nM | concentration at 48 h [2, 7]: 0 nM | AUC0‐48 h of radiolabeled component in plasma (% AUC of total RA) ([2]; single iv 1 mg/kg, 1 mg/kg): 1.12 % AUC of total RA | Amount of radiolabeled component, total excretion (urine + feces) [4, 8]: 1.94 % of RA dose | Amount of radiolabeled component in feces (0–48) [4, 9]: 0.102 % of RA dose
